Active and inactive are the calls of the source. The calls are words filed in the database; no cut-off is given here.
Tests used:
MCF7 = experiment: Induction of ERalpha degradation in human MCF7 cells at 30 uM after 24 hrs by Western blot analysis; format: functional, cell-based
In short: (§1)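 MCF-7 cells were kept in D-MEM with 10% FBS and penicillin/streptomycin, with 2 nM E2 as physiological agonist, at 37 °C under 5% CO2. Cells (1×10^6) were treated, lysed in SDS buffer and protein was BCA-normalized. Lysates ran on 10-20% SDS-PAGE and PVDF, blocked with 5% skim milk, then probed with rabbit polyclonal anti-ERα (1:200) and β-actin. Detection used HRP secondaries and ECL.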

[1] = molecular target: Baculoviral IAP repeat-containing protein 2 (Homo sapiens) (UniProt Q13490); experiment: Induction of cIAP1-mediated AR degradation in human MCF7 cells at 30 uM after 24 hrs by Western blot analysis relative to control; format: cell-based
In short: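 MCF-7 cells were grown in D-MEM with 10% FBS, penicillin/streptomycin and 10 nM DHT at 37 °C under 5% CO2. Cells (1×10^6) were treated, lysed in SDS buffer, and equal protein (by BCA) was run on 10-20% SDS-PAGE and transferred to PVDF. Blots were blocked in 5% skim milk/TBS-T, probed with mouse monoclonal anti-AR (1:200) and β-actin antibody, and read by ECL.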

[2] = molecular target: Baculoviral IAP repeat-containing protein 2 (Homo sapiens) (UniProt Q13490); experiment: Induction of cIAP1-mediated ERalpha degradation in human MCF7 cells at 30 uM after 24 hrs by Western blot analysis; format: cell-based; in short: as §1
[3] = molecular target: Baculoviral IAP repeat-containing protein 2 (Homo sapiens) (UniProt Q13490); experiment: Induction of FLAG-tagged cIAP1 expressed in human HT1080 cells assessed as RARalpha degradation at 30 uM after 24 hrs by Western blot analysis; format: cell-based; details: HT-1080
In short: (§2)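 HT-1080 cells were grown in RPMI 1640 with 10% heat-inactivated FBS at 37 °C under 5% CO2. Cells (1×10^6) were treated, then lysed in SDS buffer and protein was equalized by BCA. Lysates ran on 10-20% SDS-PAGE and went to PVDF, blocked with 5% skim milk/TBS-T. Blots were probed with anti-CRABP-II or anti-RARα plus β-actin, HRP secondaries, and ECL detection.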

[4] = molecular target: Baculoviral IAP repeat-containing protein 2 (Homo sapiens) (UniProt Q13490); experiment: Induction of FLAG-tagged cIAP1 expressed in human HT1080 cells assessed as RARalpha degradation at 10 uM after 6 hrs by Western blot analysis in presence of RAR antagonist LE540 added 30 mins prior to compound treatment; format: functional, cell-based; details: HT-1080; in short: as §2
[5] = molecular target: Baculoviral IAP repeat-containing protein 2 (Homo sapiens) (UniProt Q13490); experiment: Induction of FLAG-tagged cIAP1 expressed in human HT1080 cells assessed as RARalpha degradation after 24 hrs by Western blot analysis; format: cell-based; details: HT-1080; in short: as §2
[6] = molecular target: Baculoviral IAP repeat-containing protein 2 (Homo sapiens) (UniProt Q13490); experiment: Induction of FLAG-tagged cIAP1 expressed in human HT1080 cells assessed as CRABP-2 degradation at 1 to 30 uM after 24 hrs by Western blot analysis; format: cell-based; details: HT-1080; in short: as §2
[7] = molecular target: Baculoviral IAP repeat-containing protein 2 (Homo sapiens) (UniProt Q13490); experiment: Induction of FLAG-tagged cIAP1 expressed in human HT1080 cells assessed as RARalpha degradation at 10 uM after 6 hrs by Western blot analysis in presence of proteasome inhibitor MG132 added 30 mins prior to compound treatment; format: cell-based; details: HT-1080; in short: as §2
[8] = molecular target: Baculoviral IAP repeat-containing protein 2 (Homo sapiens) (UniProt Q13490); experiment: Induction of FLAG-tagged cIAP1 expressed in human HT1080 cells assessed as RARalpha degradation at 10 uM after 24 hrs by Western blot analysis; format: cell-based; details: HT-1080; in short: as §2
HT-1080 [9] = experiment: Induction of CRABP-2 degradation in human HT1080 cells at 10 uM after 24 hrs by Western blot analysis; format: functional, cell-based; in short: as §2
[10] = molecular target: Baculoviral IAP repeat-containing protein 2 (Homo sapiens) (UniProt Q13490); experiment: Induction of cIAP1-mediated ERalpha degradation in human MCF7 cells at 1 to 30 uM after 24 hrs by Western blot analysis; format: cell-based; in short: as §1
HT-1080 [11] = experiment: Induction of RARalpha degradation in human HT1080 cells at 10 uM after 24 hrs by Western blot analysis; format: functional, cell-based; in short: as §2

Chain of Baculoviral IAP repeat-containing protein 2 (Homo sapiens) (Q13490 whole entry): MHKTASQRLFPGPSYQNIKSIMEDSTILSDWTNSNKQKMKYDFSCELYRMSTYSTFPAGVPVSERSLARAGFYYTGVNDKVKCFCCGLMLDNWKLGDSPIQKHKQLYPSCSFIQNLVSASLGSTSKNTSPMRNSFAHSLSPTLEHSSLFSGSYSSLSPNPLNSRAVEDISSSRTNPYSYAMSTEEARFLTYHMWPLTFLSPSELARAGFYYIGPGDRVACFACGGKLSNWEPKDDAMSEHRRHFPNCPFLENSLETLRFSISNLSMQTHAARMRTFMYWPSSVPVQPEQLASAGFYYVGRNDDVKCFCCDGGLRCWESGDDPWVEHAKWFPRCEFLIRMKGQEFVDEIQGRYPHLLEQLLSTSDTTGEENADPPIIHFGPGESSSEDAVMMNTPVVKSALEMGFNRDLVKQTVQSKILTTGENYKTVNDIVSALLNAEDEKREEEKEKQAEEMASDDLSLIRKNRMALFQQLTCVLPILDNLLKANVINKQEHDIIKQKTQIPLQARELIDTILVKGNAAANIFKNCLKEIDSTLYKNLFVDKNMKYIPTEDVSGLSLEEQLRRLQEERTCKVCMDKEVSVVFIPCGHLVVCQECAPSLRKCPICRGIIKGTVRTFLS

C[C@]12CC[C@@H]3c4ccc(O)cc4CC[C@H]3[C@@H]1CCC2=O
Activity (MCF7): inactive

CNC(=O)[C@H](CC(C)C)NC(=O)[C@@H](O)[C@H](N)Cc1ccccc1
Activity [1]: Active
Activity [2]: inactive
Activity [3]: inactive

CC(C)C[C@H](NC(=O)[C@@H](O)[C@H](N)Cc1ccccc1)C(=O)NCCOCCOCCOCC(=O)NCCCOc1cc(/C=C/C(=O)c2cc(C(C)(C)C)cc(C(C)(C)C)c2)ccc1C(=O)O
Activity [4]: inactive
Activity [5]: Dose-dependent effect
Activity [6]: inactive
Activity [7]: inactive

CC(C)C[C@H](NC(=O)[C@@H](O)[C@H](N)Cc1ccccc1)C(=O)NCCOCCOCCOCC(=O)O[C@H]1CC[C@H]2[C@@H]3CC[C@H]4CC(=O)CC[C@]4(C)[C@H]3CC[C@]12C
Activity [1]: Active

CC1=C(/C=C/C(C)=C/C=C/C(C)=C/C(=O)O)C(C)(C)CC/C1=N\OCC(=O)NCCOCCOCCOC(=O)[C@H](CC(C)C)NC(=O)[C@@H](O)[C@H](N)Cc1ccccc1
Activity [8]: inactive
Activity (HT-1080 [9]): Active

CC(C)C[C@H](NC(=O)CCCc1ccccc1)C(=O)NCCOCCOCCNC(=O)CO/N=C1\CC[C@H]2[C@@H]3CCc4cc(O)ccc4[C@H]3CC[C@]12C
Activity [10]: inactive

CC(C)C[C@H](NC(=O)CCCc1ccccc1)C(=O)NCCOCCOCCOCC(=O)NCCCOc1cc(/C=C/C(=O)c2cc(C(C)(C)C)cc(C(C)(C)C)c2)ccc1C(=O)O
Activity (HT-1080 [11]): inactive

CC(C)C[C@H](NC(=O)[C@@H](O)[C@H](N)Cc1ccccc1)C(=O)NCCOCCOCCNC(=O)CO/N=C1\CC[C@H]2[C@@H]3CCc4cc(O)ccc4[C@H]3CC[C@]12C
Activity [2]: Active

— ChEMBL document CHEMBL2150969, “Design, synthesis and biological evaluation of nuclear receptor-degradation inducers” (Bioorg Med Chem, 2011)
